ChEMBL document CHEMBL2016448, “Discovery of new piperidine amide triazolobenzodiazepinones as intestinal-selective CCK1 receptor agonists” (Bioorg Med Chem Lett, 2012)

Assays:
[1] = molecular target: T1, Cholecystokinin receptor type A (Homo sapiens, UniProt P32238); test: Agonist activity at human CCK1 receptor assessed as increase in CCK8-induced calcium release incubated in dark for 30 mins followed by light incubation for 30 mins measured by FLIPR assay; assay type: functional
T1 sequence (P32238 whole entry): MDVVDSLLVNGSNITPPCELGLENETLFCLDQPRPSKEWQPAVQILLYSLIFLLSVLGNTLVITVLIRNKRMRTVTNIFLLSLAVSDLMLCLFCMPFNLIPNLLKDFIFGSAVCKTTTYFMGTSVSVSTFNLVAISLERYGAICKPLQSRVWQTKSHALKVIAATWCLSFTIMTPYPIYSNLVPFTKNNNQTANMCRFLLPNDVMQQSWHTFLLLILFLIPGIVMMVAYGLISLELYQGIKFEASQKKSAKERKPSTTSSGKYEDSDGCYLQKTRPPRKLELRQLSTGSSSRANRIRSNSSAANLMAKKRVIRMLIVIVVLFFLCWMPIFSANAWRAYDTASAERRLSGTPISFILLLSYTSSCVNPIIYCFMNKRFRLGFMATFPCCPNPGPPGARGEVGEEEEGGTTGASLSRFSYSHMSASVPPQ
How it was run: (§1)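 FLIPR functional assay in CHO cells expressing human CCK1R. Agonism expressed as % of the CCK-8 peptide response. Initial screen at 30 µM, with >30% counted as active. Actives then run as full dose–response. EC50 is the geometric mean of at least 2 independent experiments.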

[2] = molecular target: T2, Cholecystokinin receptor type A (Homo sapiens) (UniProt P32238); test: Agonist activity at human CCK1 receptor assessed as increase in CCK8-induced calcium release incubated in dark for 30 mins followed by light incubation for 30 mins measured by FLIPR assay relative to CCK8; assay type: functional; how it was run: as §1
T2 sequence (whole entry): T1 sequence (P32238 whole entry)

[3] = Intrinsic clearance in human microsomes; assay type: ADME, Microsome
How it was run: (§2)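 Intrinsic clearance measured in human liver microsomes. The free value is corrected for microsomal binding.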

[4] = molecular target: T1, Cholecystokinin receptor type A; test: Displacement of [125I]-CCK-8 from human CCK1 receptor expressed in CHO cells after 90 mins by liquid scintillation counting
[5] = Lipophilicity, log D of the compound at pH 7.4; assay type: physicochemical; settings: buffer
[6] = Free intrinsic clearance in human microsomes; assay type: ADME, Microsome; how it was run: as §2
[7] = tested on: Mus musculus; test: Antiobesity in C57Bl/6J mouse assessed as reduction in gall bladder weight at 0.6 mg/kg, po measured after 1 hr relative to control; assay type: functional; set-up: scale not given: the % may be the effect or the level left
[8] = Drug excretion in Sprague-Dawley rat bile at 1 mg/kg, iv measured after 24 hrs; assay type: ADME, organism-based; set-up: dose 1 mg/kg, route intravenous; settings: read-out: Ae
How it was run: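 Bile-cannulated rats dosed iv at 1 mg/kg. Bile collected over 24 h and % of dose excreted into bile determined.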

[9] = tested on: Liver; test: Clearance in rat liver; assay type: ADME, organism-based; settings: in vivo
[10] = Solubility of the compound in phosphate buffer; assay type: physicochemical
[11] = Bioavailability in rat portal system; assay type: ADME, organism-based
[12] = tested on: Mus musculus; test: Antiobesity in C57Bl/6J mouse assessed as reduction in gall bladder weight at 2 mg/kg, po measured after 24 hr relative to control; assay type: functional; set-up: scale not given: the % may be the effect or the level left
[13] = Ratio free drug level in gut to portal system of Sprague-Dawley rat at 10 mg/kg, po administered as single dose measured after 4 hrs; assay type: ADME, organism-based; set-up: dose 10 mg/kg, route oral
How it was run: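 Single oral dose to rats. Gut and portal drug exposures were measured at 2 h and 4 h post-dose and corrected for non-specific binding to give free concentrations. The free gut to free portal ratio was then calculated at each time point.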

[14] = tested on: Plasma; test: Plasma clearance in Sprague-Dawley rat at 3 mg/kg, iv; assay type: ADME, organism-based; set-up: dose 3 mg/kg, route intravenous; settings: in vivo
[15] = Tmax in Sprague-Dawley rat at 6 mg/kg, po; assay type: ADME, organism-based; set-up: dose 6 mg/kg, route oral; settings: in vivo
How it was run: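 Male Sprague–Dawley rats dosed iv or po. Oral doses given in SDD formulation. Plasma PK parameters reported as mean of n = 3 rats.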

| SMILES | EC50 [1] | Efficacy [2] | clearance [3] | IC50 [4] | logD ([5]; read-out: logD) | CL free [6] | CLH [9] | solubility [10] | bioavailability [11] | logD [5] | Kp uu at 4 h [13] | clearance [14] | Tmax [15] | Activity [7] | dose excreted at 24 h [8] | Activity [12] |
| --- | --- | --- | --- | --- | --- | --- | --- | --- | --- | --- | --- | --- | --- | --- | --- | --- |
| O=C1C(Cc2c[nH]c3ccccc23)c2nnc(-c3ccccc3)n2-c2ccccc2N1CC(=O)N1CCCC1Cc1ccccn1 (mixture of isomers) | 560 nM | 86% | 212 µL/min/mg | 373 nM | – | – | – | – | – | – | – | – | – | – | – | – |
| CC(C)N(Cc1ccccc1)C(=O)CN1C(=O)[C@@H](Cc2n[nH]c3ccccc23)c2nnc(-c3ccccc3)n2-c2ccccc21 | 380 nM | 72% | – | 38.1 nM | 4.7 | – | – | – | – | – | – | – | – | – | – | – |
| CCC1CCCCN1C(=O)CN1C(=O)C(Cc2c[nH]c3ccccc23)c2nnc(-c3ccccc3)n2-c2ccccc21 (mixture of isomers) | 400 nM | 78% | > 300 µL/min/mg | 36.9 nM | – | – | – | – | – | – | – | – | – | – | – | – |
| CC(C)N(Cc1ccccc1)C(=O)CN1C(=O)[C@@H](Cc2c[nH]c3ccccc23)c2nnc(-c3ccccc3)n2-c2ccccc21 [CE-326597] | – | 95% | 199 µL/min/mg | – | – | 597 µL/min/mg | 47 mL/min/kg | Insoluble | 9% | 4.9 | 65 | 41.7 mL/min/kg | 1.33 h | 91% | 0.04% | 27.5% |
| CC(C)C1CCCCN1C(=O)CN1C(=O)C(Cc2c[nH]c3ccccc23)c2nnc(-c3ccccc3)n2-c2ccccc21 (mixture of isomers) | 494 nM | 95% | 220 µL/min/mg | 80.1 nM | – | – | – | – | – | – | – | – | – | – | – | – |

Second part, led by results:

| EC50 [1] | Efficacy [2] | clearance [3] | IC50 [4] | logD ([5]; read-out: logD) | CL free [6] | CLH [9] | solubility [10] | bioavailability [11] | logD [5] | Kp uu at 4 h [13] | clearance [14] | Tmax [15] | SMILES | Activity [7] | dose excreted at 24 h [8] | Activity [12] |
| --- | --- | --- | --- | --- | --- | --- | --- | --- | --- | --- | --- | --- | --- | --- | --- | --- |
| 12.9 nM | 103% | – | 36 nM | 4.6 | 846 µL/min/mg | – | – | – | – | – | – | – | O=C1[C@@H](Cc2n[nH]c3ccccc23)c2nnc(-c3ccccc3)n2-c2ccccc2N1CC(=O)N1CCCCC1Cc1ccccc1 (some centres not stated) | 91% | 0.32% | – |
| 2.7 nM | 100% | – | 9.9 nM | 3.1 | 154 µL/min/mg | – | – | – | – | – | – | – | COCCC1CCCCN1C(=O)CN1C(=O)[C@@H](Cc2n[nH]c3ccccc23)c2nnc(-c3ccccc3)n2-c2ccccc21 (single isomer, unassigned) | 85% | 0.26% | – |
| 31.9 nM | 105% | 114 µL/min/mg | 93.3 nM | – | – | – | – | – | – | – | – | – | O=C1C(Cc2c[nH]c3ccccc23)c2nnc(-c3ccccc3)n2-c2ccccc2N1CC(=O)N1CCCCC1Cc1ccccn1 (mixture of isomers) | – | – | – |
